An excerpt weighted towards active compounds, which were near 1.9% of everything screened.
RAD54 inh: RAD54 (human) branch migration inhibition | Q92698 | RAD54 Holliday junction branch migration, FAM/BHQ fluorescence | inhibition, % at 10.4 µM | 0.14% of 360,000 active;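 active means mean normalized replicate activity at least 40 and at least half of replicates scoring 40 or more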;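 further: inhibitors cause a drop in the FAM fluorescence signal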
Target sequence (Q92698 whole entry, looked up): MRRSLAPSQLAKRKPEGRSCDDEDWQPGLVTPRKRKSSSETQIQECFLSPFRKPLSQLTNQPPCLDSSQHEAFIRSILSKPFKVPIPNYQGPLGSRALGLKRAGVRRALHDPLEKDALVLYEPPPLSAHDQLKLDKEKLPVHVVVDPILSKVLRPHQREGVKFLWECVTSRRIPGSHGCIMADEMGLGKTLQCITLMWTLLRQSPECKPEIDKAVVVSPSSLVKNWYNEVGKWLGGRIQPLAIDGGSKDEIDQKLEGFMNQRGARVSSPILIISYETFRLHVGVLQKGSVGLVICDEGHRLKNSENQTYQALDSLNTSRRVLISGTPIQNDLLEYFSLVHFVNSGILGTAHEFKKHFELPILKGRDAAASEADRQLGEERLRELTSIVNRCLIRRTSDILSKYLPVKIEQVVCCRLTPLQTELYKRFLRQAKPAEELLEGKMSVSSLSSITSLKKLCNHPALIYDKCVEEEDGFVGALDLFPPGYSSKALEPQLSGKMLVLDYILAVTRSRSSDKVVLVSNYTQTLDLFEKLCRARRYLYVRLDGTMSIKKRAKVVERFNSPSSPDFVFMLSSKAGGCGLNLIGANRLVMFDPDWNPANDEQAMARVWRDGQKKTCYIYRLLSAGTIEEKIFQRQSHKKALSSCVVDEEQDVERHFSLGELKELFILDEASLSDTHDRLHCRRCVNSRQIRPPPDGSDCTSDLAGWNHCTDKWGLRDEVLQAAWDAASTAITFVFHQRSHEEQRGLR
PglD inh: blocks C. jejuni PglD acetyltransferase activity; purified PglD enzyme, DTNB colorimetric CoA detection; inhibition, % at 12.5 µM; 0.098% of 360,000 active; AID 602405; in the data active means inhibition above about 16%, passing the limit was not always enough
RAD52 inh: inhibitors of human RAD52 DNA annealing. P43351. recombinant RAD52 DNA annealing, FRET fluorescence. inhibition, % at 18.7 µM. 0.46% of 360,000 active. AID 651710;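 active means every replicate showing at least 50% inhibition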
Cneo AK release: Cryptococcus neoformans lysis via adenylate kinase release | C. neoformans lysis, adenylate kinase release luminescence, 4 h; normalised: neutral wells 0, clomiphene wells 100 | 0.2% of 360,000 active | lysis activity, % at 15 µM;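 active means mean lysis activity across replicates of at least 80%, whatever share of replicates individually reach that level; inactive means mean lysis activity below 80%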
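read-out = cell lysis signal | test system = log-phase Cryptococcus neoformans yeast cells | input = cells at 5 × 10^6 per mL | medium = fresh YPD growth medium | signal = luminescent adenylate kinase detection reagent | timing = 4 h at 37 °C static, read 1 h later | dosing = single dose | controls = Clomiphene as positive lysis control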
rRNA inh HTS: inhibits bacterial ribosomal RNA function over humanized ribosomes. E. coli WT GFP vs humanized-ribosome RFP mutants, fluorescence, 24 h; active compounds read low; DMSO median 0, no signal -100. GFP signal change (wild-type ribosome), % (concentration not given with the values). 1.6% of 350,000 active. AID 720706;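 active means significant combined selectivity score with lowered wild-type GFP, culture density cut under 30%, mutant RFP and density less affected; inactive means any of these conditions unmet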
Of the large screens only hits and unclear results are named; the others gave an inactive call; ! = not confirmed by another sample.

COCCOC(=O)N1C(=O)[C@@]2(c3ccccc31)[C@H](C(=O)N1CCN(c3ncccn3)CC1)[C@H]1C(=O)O[C@H](c3ccccc3)[C@H](c3ccccc3)N1[C@@H]2c1ccccc1OCCO	none (no result: rRNA inh HTS)
COCC(=O)Nc1ccc2c(c1)C(=O)N(C)C[C@H](OC)[C@H](C)CN(Cc1ccccc1F)[C@H](C)CO2	none
COc1cccc(CNC(=O)c2cc3c(c(-c4cccc(-c5cccc(C#N)c5)c4)n2)[C@H](CCO)N([S@@](=O)C(C)(C)C)C3)c1	RAD52 inh 59
COCCNC(=O)C[C@@H]1C[C@H]2c3cc(NC(=O)C4CCC4)ccc3O[C@H]2[C@@H](CO)O1	Cneo AK release 84
Cc1c(C(=O)N2CCN(CCc3ccccn3)CC2)oc2ccc(F)cc12	none
Cc1c(C(=O)NCCSCc2ccc(F)cc2)cnn1-c1ccc(Cl)cc1	rRNA inh HTS -38
Cc1ccccc1S(=O)(=O)N1[C@@H]2CNC[C@H]1C2c1ccc(-c2ccccc2)cc1 (some centres not stated)	RAD52 inh 55! (no result: RAD54 inh, PglD inh, Cneo AK release)
CC(C)NC(=O)Nc1ccc2c(c1)CC(=O)N(C)C[C@@H](C)[C@H](CN(C)C)O2	none (no result: RAD54 inh, PglD inh, RAD52 inh, Cneo AK release)
S=C(Nc1ccc2nsnc2c1)NC1CCCCC1	rRNA inh HTS -44.0 (no result: RAD54 inh, PglD inh, Cneo AK release)
CCOC(=O)N1CCN(C(=O)COc2cccc3c2CCN(Cc2ccccc2F)C3=O)CC1	none (no result: RAD54 inh, PglD inh, Cneo AK release, rRNA inh HTS)
CS(=O)(=O)N1CCc2cc(NC(=O)c3ccc(Cl)cc3Cl)ccc21	rRNA inh HTS -24 (no result: RAD54 inh, PglD inh, Cneo AK release)
COc1cc2cc(C(=O)N3CCN(Cc4ccc5c(c4)OCO5)CC3)[nH]c2cc1OC	none
COc1ccc2c3c(n(C)c2c1)[C@H](CO)N(CC1CCOCC1)CC31CN(CC2CCOCC2)C1	none (no result: RAD54 inh, PglD inh, Cneo AK release)
O=C(Nc1ccc2c(c1)OCCO2)C1CCN(S(=O)(=O)c2ccc3c(c2)OCCO3)CC1	rRNA inh HTS -31.8
Cc1cccc(NC(=O)COc2ccc(Br)cc2/C=N/O)c1	rRNA inh HTS -44 (no result: RAD54 inh, PglD inh, Cneo AK release)
CN(CC(=O)NCc1ccc(F)cc1)S(=O)(=O)c1ccc(Br)s1	rRNA inh HTS -22
O=C(N/N=C/c1ccccc1O)c1cccc2ccccc12	rRNA inh HTS -35
COc1cccc(S(=O)(=O)Nc2ccc3c(c2)[C@@H]2C[C@@H](CC(=O)NCc4cccc(F)c4)O[C@H](CO)[C@@H]2O3)c1	Cneo AK release 106
O=C(CSc1ncnc2[nH]ncc12)Nc1cccc(Oc2ccccc2)c1	rRNA inh HTS -43.1
Cc1cccc(N2C(=O)CN(Cc3ccccc3)C2=S)c1	rRNA inh HTS -14
CN(C)CCN(C(=O)c1cccc(N2C(=O)CCC2=O)c1)c1nc2ccc(Br)cc2s1	none (no result: rRNA inh HTS)
COC(=O)c1scc(S(=O)(=O)C(C)C)c1N/N=C(\C#N)C(=O)c1ccc(Cl)cc1	rRNA inh HTS -43 (no result: RAD54 inh, PglD inh, Cneo AK release)
O=S(=O)(NC1CCCC1)c1ccc(S(=O)(=O)N(Cc2cccs2)CC2CCCO2)cc1 (configuration not stated)	rRNA inh HTS -30
CNC(=O)C[C@@H]1CC[C@H]2[C@@H](COC[C@H](O)CN2C(=O)Nc2ccc3c(c2)OCO3)O1	Cneo AK release 89
Nc1cc(Nc2ccc(Br)cc2)nc(N)n1	rRNA inh HTS -43.6 (no result: RAD54 inh, PglD inh, Cneo AK release)
O=C1CSCN1c1ccccc1	none (no result: RAD54 inh, PglD inh, rRNA inh HTS)
Cc1cc(N)n2ncc(-c3ccc(Cl)cc3)c2n1	none (no result: RAD52 inh, rRNA inh HTS)
CCc1cnc(N2[C@H](CO)[C@@H](c3ccccc3-c3ccccc3C)[C@@H]2C#N)s1	none (no result: RAD54 inh, PglD inh, RAD52 inh, Cneo AK release)
CN(C)CCCN(C(=O)c1ccc(C(=O)c2ccccc2)cc1)c1nc2c(F)cccc2s1	none
C[C@H]1CN([C@@H](C)CO)C(=O)c2cc(NS(=O)(=O)c3cccs3)ccc2O[C@H]1CN(C)S(=O)(=O)c1cccs1	none (no result: RAD54 inh, PglD inh, RAD52 inh, Cneo AK release)
Oc1ccc2ccccc2c1CNc1ccc2ccccc2c1	none
CCOc1ccc(/C=C2/Sc3ccc(C(=O)NCC4CCCO4)cc3N(C)C2=O)cc1OC (configuration not stated)	none
CC1=C(C(=O)OC2CCCCCCC2)C(c2cccc(O)c2)NC(=O)N1 (configuration not stated)	rRNA inh HTS -33.4 (no result: RAD54 inh, PglD inh, Cneo AK release)
O=C(C[C@@H]1C[C@H]2c3cc(NS(=O)(=O)c4ccc(F)cc4)ccc3O[C@H]2[C@H](CO)O1)N1CCc2ccccc2C1	none
O=C(Nc1cccc(C(=O)O)c1)/C(=C/c1ccc([N+](=O)[O-])cc1)NC(=O)c1ccccc1	none

From PubChem BioAssay
